Source: ChEMBL document CHEMBL2311384, “Probing the steric requirements of the γ-aminobutyric acid aminotransferase active site with fluorinated analogues of vigabatrin” (Bioorg Med Chem, 2013)
pKi: −log10 of the molar value. Activity calls are given as the source filed them. No cut-off for these calls is given here.

Tests used:
[1] = target: 4-aminobutyrate aminotransferase, mitochondrial (Sus scrofa) (UniProt P80147); assay: Time dependent inhibition of pig brain GABA-AT using GABA as substrate at 5 mM up to 150 mins
Method in brief: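 Pig brain GABA-AT in 100 mM potassium phosphate pH 7.0 preincubated at 25 °C with β-mercaptoethanol, α-ketoglutarate and compound (5 mM final); aliquots taken at time points into assay solution (GABA, α-ketoglutarate, NADP+, pH 8.6) with excess SSADH; remaining activity from 340 nm NADPH absorbance rate.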

[2] = target: 4-aminobutyrate aminotransferase, mitochondrial (Sus scrofa) (UniProt P80147); assay: Reversible inhibition of pig brain GABA-AT using GABA as substrate at 23 mM
[3] = target: 4-aminobutyrate aminotransferase, mitochondrial (Sus scrofa) (UniProt P80147); assay: Activity at pig brain GABA-AT assessed as glutamate production at 3 mM preincubated for 20 mins relative to GABA
Method in brief: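 GABA-AT purified from pig brain; substrate tested as turnover substrate in 100 mM potassium pyrophosphate pH 8.6 with α-ketoglutarate; glutamate formed detected by glutamate oxidase/horseradish peroxidase/Amplex Red fluorescence (ex 530, em 590 nm); scaled to glutamate standard curve (0–10 µM); highest rates, between 15 and 25 min, used.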

[4] = target: 4-aminobutyrate aminotransferase, mitochondrial (Sus scrofa, UniProt P80147); assay: Reversible inhibition of pig brain GABA-AT using GABA as substrate
Method in brief: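 Pig brain GABA-AT, purified in-house, mixed with excess SSADH (from GABase), then inhibitor at several concentrations added in assay buffer: 87 mM potassium pyrophosphate pH 8.6, 6 mM GABA, 5 mM α-ketoglutarate, 1.25 mM NADP+, 3.3 mM β-mercaptoethanol. Rate read directly without preincubation as NADPH absorbance at 340 nm. IC50 from concentration-response fit; Ki via Cheng-Prusoff.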

4-aminobutyrate aminotransferase, mitochondrial (Sus scrofa), sequence (P80147 whole entry): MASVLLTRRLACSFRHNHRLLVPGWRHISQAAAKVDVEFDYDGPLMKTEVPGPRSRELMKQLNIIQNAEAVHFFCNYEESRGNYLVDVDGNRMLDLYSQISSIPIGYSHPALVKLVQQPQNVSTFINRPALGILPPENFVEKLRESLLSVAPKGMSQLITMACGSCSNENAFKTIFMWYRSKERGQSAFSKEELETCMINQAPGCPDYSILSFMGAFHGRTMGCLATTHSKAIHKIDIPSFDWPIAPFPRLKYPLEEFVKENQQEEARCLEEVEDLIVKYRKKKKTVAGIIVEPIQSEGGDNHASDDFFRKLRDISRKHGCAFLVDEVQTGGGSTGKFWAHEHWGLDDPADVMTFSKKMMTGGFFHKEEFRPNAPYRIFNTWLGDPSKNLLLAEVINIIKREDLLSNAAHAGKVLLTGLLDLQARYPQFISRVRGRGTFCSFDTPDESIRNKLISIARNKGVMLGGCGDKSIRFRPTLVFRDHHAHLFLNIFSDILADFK
4-aminobutyrate aminotransferase, mitochondrial, sequence (P80147 whole entry): as above

| SMILES | inhibition [1] | inhibition [2] | Activity [3] [%] | pKi [4] |
| --- | --- | --- | --- | --- |
| C[C@H](F)[C@@H](N)CCC(=O)O | inactive | inactive | 0.11 |  |
| C[C@@H](F)[C@H](N)CCC(=O)O | inactive | inactive | 0.02 |  |
| N[C@@H]1C=C[C@H](C(=O)O)C1 |  |  |  | 4.40 |
| C[C@@H](F)[C@@H](N)CCC(=O)O | inactive | inactive | 0.32 |  |
